# Tests used:
# [1] = target: T1, Dual specificity tyrosine-phosphorylation-regulated kinase 1A (Homo sapiens, UniProt Q13627); test: Displacement of Kinase tracer 236 from biotinylated DYRK1A (unknown origin) expressed in Escherichia coli BL21 (DE3) incubated for 1.5 hrs by TR-FRET assay
# [2] = Metabolic stability in human liver microsomes; type: ADME, Microsome; conditions: read-out: Stabilty
# [3] = Metabolic stability in rat liver microsomes; type: ADME, Microsome; conditions: read-out: Stabilty
# [4] = Thermodynamic solubility of the compound at pH 6.8; type: physicochemical; conditions: buffer, read-out: Therm_solubility
# Outline: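 Thermodynamic solubility measured at pH 6.8 in a single experiment, reported in […].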
# [5] = target: Dual specificity tyrosine-phosphorylation-regulated kinase 1B (Homo sapiens) (UniProt Q9Y463); test: Inhibition of wild-type human full length DYRK1B (M1 to S629 residues) expressed in bacterial expression system assessed as remaining activity at 1 uM by Kinomescan method relative to control
# Chain of Dual specificity tyrosine-phosphorylation-regulated kinase 1B (Homo sapiens) (Q9Y463 whole entry, looked up, the tested form may be a part): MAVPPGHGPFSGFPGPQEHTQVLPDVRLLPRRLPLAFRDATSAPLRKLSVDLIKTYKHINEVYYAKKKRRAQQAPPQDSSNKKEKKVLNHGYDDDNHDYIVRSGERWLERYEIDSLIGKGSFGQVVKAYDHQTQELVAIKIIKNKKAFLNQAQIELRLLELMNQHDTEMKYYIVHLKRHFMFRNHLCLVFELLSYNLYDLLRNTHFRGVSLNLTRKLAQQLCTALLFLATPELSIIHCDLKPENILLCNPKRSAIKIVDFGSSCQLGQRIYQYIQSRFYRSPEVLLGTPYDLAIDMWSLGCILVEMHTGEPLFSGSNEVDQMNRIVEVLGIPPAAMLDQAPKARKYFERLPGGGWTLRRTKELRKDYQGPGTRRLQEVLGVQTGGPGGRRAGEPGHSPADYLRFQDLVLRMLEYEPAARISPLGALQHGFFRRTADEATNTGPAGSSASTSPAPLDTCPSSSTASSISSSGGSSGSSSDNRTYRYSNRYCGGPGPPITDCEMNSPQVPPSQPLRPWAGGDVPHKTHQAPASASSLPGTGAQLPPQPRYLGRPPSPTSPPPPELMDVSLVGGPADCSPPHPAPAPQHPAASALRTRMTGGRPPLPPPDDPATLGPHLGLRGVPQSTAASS
# Outline: (§1)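 KINOMEscan competition binding panel run with inhibitor at 1 μM; read-out is remaining kinase activity (percent of control).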
# [6] = target: T2, Dual specificity tyrosine-phosphorylation-regulated kinase 2 (Homo sapiens) (UniProt Q92630); test: Inhibition of wild-type human full length DYRK2 (M1 to S528 residues) expressed in mammalian expression system assessed as remaining activity at 1 uM by Kinomescan method relative to control; outline: as §1
# T2 sequence (whole entry): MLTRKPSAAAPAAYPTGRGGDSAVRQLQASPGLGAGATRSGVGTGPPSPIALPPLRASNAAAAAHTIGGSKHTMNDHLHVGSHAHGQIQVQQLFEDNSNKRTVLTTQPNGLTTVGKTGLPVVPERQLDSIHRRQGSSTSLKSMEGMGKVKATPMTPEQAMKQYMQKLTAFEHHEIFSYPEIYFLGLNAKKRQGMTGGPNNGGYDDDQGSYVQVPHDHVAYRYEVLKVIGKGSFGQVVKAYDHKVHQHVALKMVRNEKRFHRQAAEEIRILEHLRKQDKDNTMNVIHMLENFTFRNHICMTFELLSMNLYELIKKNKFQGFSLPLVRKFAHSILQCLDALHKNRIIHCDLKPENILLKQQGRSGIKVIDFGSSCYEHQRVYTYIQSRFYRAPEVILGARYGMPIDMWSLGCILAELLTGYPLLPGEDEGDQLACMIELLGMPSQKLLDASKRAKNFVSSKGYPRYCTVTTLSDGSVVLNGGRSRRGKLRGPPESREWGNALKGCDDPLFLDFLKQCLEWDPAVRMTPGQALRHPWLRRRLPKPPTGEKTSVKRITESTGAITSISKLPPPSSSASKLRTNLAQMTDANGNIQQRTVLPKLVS
# [7] = target: Dual specificity protein kinase CLK1 (Homo sapiens, UniProt P49759); test: Inhibition of wild-type human full length CLK1 (M1 to I484 residues) expressed in bacterial expression system assessed as remaining activity at 1 uM by Kinomescan method relative to control; outline: as §1
# Chain of Dual specificity protein kinase CLK1 (P49759 whole entry, looked up, the tested form may be a part): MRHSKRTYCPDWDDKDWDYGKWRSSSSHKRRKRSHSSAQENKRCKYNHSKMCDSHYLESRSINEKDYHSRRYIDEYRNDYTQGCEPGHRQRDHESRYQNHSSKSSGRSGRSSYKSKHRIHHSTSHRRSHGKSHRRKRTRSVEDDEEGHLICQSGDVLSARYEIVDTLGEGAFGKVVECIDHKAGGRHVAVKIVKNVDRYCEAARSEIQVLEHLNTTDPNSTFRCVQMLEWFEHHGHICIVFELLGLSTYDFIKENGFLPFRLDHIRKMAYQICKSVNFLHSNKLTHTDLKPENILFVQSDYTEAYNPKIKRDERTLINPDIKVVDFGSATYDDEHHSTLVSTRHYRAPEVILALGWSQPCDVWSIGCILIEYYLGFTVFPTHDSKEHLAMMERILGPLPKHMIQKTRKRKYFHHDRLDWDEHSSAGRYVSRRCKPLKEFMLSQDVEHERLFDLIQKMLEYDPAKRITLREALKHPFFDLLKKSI
# [8] = target: Dual specificity protein kinase CLK2 (Homo sapiens) (UniProt P49760); test: Inhibition of wild-type human partial length CLK2 (D144 to R498 residues) expressed in bacterial expression system assessed as remaining activity at 1 uM by Kinomescan method relative to control; outline: as §1
# Chain of Dual specificity protein kinase CLK2 (Homo sapiens) (P49760 whole entry, looked up, the tested form may be a part): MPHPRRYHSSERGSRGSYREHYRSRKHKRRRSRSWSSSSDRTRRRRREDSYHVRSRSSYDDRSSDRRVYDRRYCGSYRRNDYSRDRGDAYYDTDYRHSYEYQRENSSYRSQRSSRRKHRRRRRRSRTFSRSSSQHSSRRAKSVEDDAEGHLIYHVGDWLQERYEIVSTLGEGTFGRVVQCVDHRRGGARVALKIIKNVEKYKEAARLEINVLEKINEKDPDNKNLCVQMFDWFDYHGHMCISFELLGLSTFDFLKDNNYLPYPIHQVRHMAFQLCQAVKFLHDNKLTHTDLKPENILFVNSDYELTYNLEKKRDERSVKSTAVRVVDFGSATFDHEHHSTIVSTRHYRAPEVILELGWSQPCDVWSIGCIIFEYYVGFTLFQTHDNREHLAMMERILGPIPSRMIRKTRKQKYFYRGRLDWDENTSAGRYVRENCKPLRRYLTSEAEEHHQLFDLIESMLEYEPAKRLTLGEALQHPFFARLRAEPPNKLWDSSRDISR
# [9] = target: Dual specificity protein kinase CLK3 (Homo sapiens) (UniProt P49761); test: Inhibition of wild-type human full length CLK3 (M1 to R490 residues) expressed in bacterial expression system assessed as remaining activity at 1 uM by Kinomescan method relative to control; outline: as §1
# Chain of Dual specificity protein kinase CLK3 (Homo sapiens) (P49761 whole entry, looked up, the tested form may be a part): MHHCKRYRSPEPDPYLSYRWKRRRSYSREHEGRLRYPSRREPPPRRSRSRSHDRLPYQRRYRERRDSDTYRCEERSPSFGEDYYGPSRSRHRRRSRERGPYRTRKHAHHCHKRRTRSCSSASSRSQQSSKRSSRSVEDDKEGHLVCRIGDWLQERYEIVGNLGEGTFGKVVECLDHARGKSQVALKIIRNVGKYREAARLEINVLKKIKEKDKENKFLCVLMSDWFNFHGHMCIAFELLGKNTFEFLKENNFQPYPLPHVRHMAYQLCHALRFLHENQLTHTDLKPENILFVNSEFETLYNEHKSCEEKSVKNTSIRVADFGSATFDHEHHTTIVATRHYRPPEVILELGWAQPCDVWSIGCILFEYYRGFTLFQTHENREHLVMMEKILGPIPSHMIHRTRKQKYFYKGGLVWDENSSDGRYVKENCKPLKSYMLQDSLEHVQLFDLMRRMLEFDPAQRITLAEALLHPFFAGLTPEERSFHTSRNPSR
# [10] = target: Cyclin-dependent kinase 2 (Homo sapiens) (UniProt P24941); test: Inhibition of wild-type human full length CDK2 (M1 to L298 residues) expressed in bacterial expression system assessed as remaining activity at 1 uM by Kinomescan method relative to control; outline: as §1
# [11] = target: Glycogen synthase kinase-3 beta (Homo sapiens) (UniProt P49841); test: Inhibition of wild-type human full length GSK3B (M1 to T433 residues) expressed in mammalian expression system assessed as remaining activity at 1 uM by Kinomescan method relative to control; outline: as §1
# Chain of Glycogen synthase kinase-3 beta (Homo sapiens) (P49841 whole entry, looked up, the tested form may be a part): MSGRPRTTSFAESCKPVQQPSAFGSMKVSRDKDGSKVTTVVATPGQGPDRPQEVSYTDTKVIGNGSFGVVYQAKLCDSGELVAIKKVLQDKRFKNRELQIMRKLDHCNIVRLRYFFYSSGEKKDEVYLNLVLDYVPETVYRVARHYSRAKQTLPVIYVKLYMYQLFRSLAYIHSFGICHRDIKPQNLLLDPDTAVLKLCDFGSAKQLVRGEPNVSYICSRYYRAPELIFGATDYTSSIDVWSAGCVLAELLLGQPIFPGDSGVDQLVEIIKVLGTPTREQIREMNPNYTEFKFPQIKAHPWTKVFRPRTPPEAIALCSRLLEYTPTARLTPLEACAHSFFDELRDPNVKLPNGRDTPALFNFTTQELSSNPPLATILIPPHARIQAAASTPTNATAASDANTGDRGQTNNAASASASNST
# [12] = target: T1, Dual specificity tyrosine-phosphorylation-regulated kinase 1A; test: Binding affinity to biotinylated DYRK1A (unknown origin) expressed in Escherichia coli BL21 (DE3) assessed as dissociation constant measured up to 5 min by SPR method
compound,measurement,setting,value
CC1CCCN1c1nccc(-c2cnn3ncccc23)n1 (configuration not stated),IC50,[1],110 nM
same,microsomal CLint,[2],328 µL/min/mg
same,microsomal CLint,[3],929 µL/min/mg
same,solubility thermodynamic,[4],10 µg/mL
same,Activity,[5],81%
same,Activity,[6],66%
same,Activity,[7],71%
same,Activity,[8],61%
same,Activity,[9],100%
same,Activity,[10],100%
same,Activity,[11],92%
Nc1nccc(-c2cnn3ncccc23)n1,IC50,[1],525 nM
same,Kd,[12],134 nM
N[C@H]1CCN(c2nccc(-c3cnn4ncccc34)n2)C1,microsomal CLint,[2],199 µL/min/mg
same,microsomal CLint,[3],48 µL/min/mg
same,solubility thermodynamic,[4],1920 µg/mL
same,Activity,[5],18%
same,Activity,[6],29%
same,Activity,[7],36%
same,Activity,[8],72%
same,Activity,[9],95%
same,Activity,[10],100%
same,Activity,[11],100%
CNc1nccc(-c2cnn3ncccc23)n1,IC50,[1],182 nM
same,Kd,[12],55 nM
COc1ncc(-c2ccnc(N(C)C)n2)s1,IC50,[1],3980 nM
CN(C)c1nc(Cl)cc(-c2cnn3ncccc23)n1,IC50,[1],1350 nM
CN(C)c1cc(-c2cnn3ncccc23)ccn1,IC50,[1],676 nM
CN(C)c1cccc(-c2cnn3ncccc23)n1,IC50,[1],912 nM
c1cnn2ncc(-c3ccnc(N4CCC5(CCOC5)C4)n3)c2c1 (configuration not stated),IC50,[1],269 nM
CC1(C)CCN(c2nccc(-c3cnn4ncccc34)n2)C1,IC50,[1],427 nM
Cc1cc(-c2cnn3ncccc23)nc(N(C)C)n1,IC50,[1],11700 nM
Cc1ccnn2ncc(-c3ccnc(N(C)C)n3)c12,IC50,[1],724 nM
CN(C)c1ncc(Cl)c(-c2cnn3ncccc23)n1,IC50,[1],331 nM
same,Kd,[12],963 nM
CN(C)c1nccc(-c2c[nH]c3ncccc23)n1,IC50,[1],135 nM
same,microsomal CLint,[2],154 µL/min/mg
same,microsomal CLint,[3],234 µL/min/mg
CN(C)c1ncnc(-c2cnn3ncccc23)n1,IC50,[1],182 nM
same,Kd,[12],153 nM
same,microsomal CLint,[2],93.6 µL/min/mg
same,microsomal CLint,[3],105 µL/min/mg
same,solubility thermodynamic,[4],50 µg/mL
COc1ccc2c(-c3ccnc(N(C)C)n3)cnn2n1,IC50,[1],2630 nM
Cc1ccc2c(-c3ccnc(N(C)C)n3)cnn2n1,IC50,[1],871 nM
CN(C)c1nccc(-c2cn(C)c3ncccc23)n1,IC50,[1],11700 nM
COc1cc(-c2cnn3ncccc23)nc(N(C)C)n1,IC50,[1],> 100000 nM
CN(C)c1nccc(-c2cnc3ccccn23)n1,IC50,[1],692 nM
CN(C)c1nccc(-c2ccc(=O)n(C)c2)n1,IC50,[1],7940 nM
CN(CCCC(F)(F)F)c1nccc(-c2cnn3ncccc23)n1,IC50,[1],100 nM
"CC1CCN(c2nccc(-c3cnn4ncccc34)n2)C1 (single isomer, unassigned) [listing 1 of 2 here]",IC50,[1],148 nM
same,microsomal CLint,[2],389 µL/min/mg
same,microsomal CLint,[3],184 µL/min/mg
same,solubility thermodynamic,[4],50 µg/mL
CCn1cc(-c2ccnc(N(C)C)n2)c2cccnc21,IC50,[1],7760 nM
CC1CCN(c2nccc(-c3cnn4ncccc34)n2)C1 (configuration not stated),IC50,[1],204 nM
c1cnn2ncc(-c3ccnc(N4CC5(COC5)C4)n3)c2c1,IC50,[1],513 nM
CC(C)c1cc(-c2cnn3ncccc23)nc(N(C)C)n1,IC50,[1],19100 nM
Cc1cnn2ncc(-c3ccnc(N(C)C)n3)c2c1,IC50,[1],115 nM
same,microsomal CLint,[2],160 µL/min/mg
same,microsomal CLint,[3],164 µL/min/mg
same,solubility thermodynamic,[4],10 µg/mL
same,Activity,[5],1.6%
same,Activity,[6],25%
same,Activity,[7],15%
same,Activity,[8],13%
same,Activity,[9],76%
same,Activity,[10],89%
same,Activity,[11],100%
CN(C)C1CCN(c2nccc(-c3cnn4ncccc34)n2)C1 (configuration not stated),IC50,[1],245 nM
CN(C)c1ncc(I)c(-c2cnn3ncccc23)n1,IC50,[1],1620 nM
CN(C)c1nccc(-c2cnc3cccnn23)n1,IC50,[1],55000 nM
CC1(F)CN(c2nccc(-c3cnn4ncccc34)n2)C1,IC50,[1],372 nM
CN(C)c1nccc(-c2cn(C)c3cnccc23)n1,IC50,[1],977 nM
CN(C)c1ncc(C(F)(F)F)c(-c2cnn3ncccc23)n1,IC50,[1],12900 nM
Cc1cnc(N(C)C)nc1-c1cnn2ncccc12,IC50,[1],2820 nM
CCCN(c1nccc(-c2cnn3ncccc23)n1)C(C)C,IC50,[1],759 nM
CN(C)c1nccc(-c2c[nH]c3cnccc23)n1,IC50,[1],1020 nM
"NC1CCN(c2nccc(-c3cnn4ncccc34)n2)C1 (single isomer, unassigned)",microsomal CLint,[2],40 µL/min/mg
same,microsomal CLint,[3],66 µL/min/mg
same,solubility thermodynamic,[4],4370 µg/mL
same,Activity,[5],10%
same,Activity,[6],28%
same,Activity,[7],47%
same,Activity,[8],51%
same,Activity,[9],89%
same,Activity,[10],86%
same,Activity,[11],100%
c1cnn2ncc(-c3ccnc(N4CC5CCCC5C4)n3)c2c1 (configuration not stated),IC50,[1],1230 nM
CN(C)c1ncc(Br)c(-c2cnn3ncccc23)n1,IC50,[1],1580 nM
CN(CCC(F)(F)F)c1nccc(-c2cnn3ncccc23)n1,IC50,[1],229 nM
CN(C)c1nccc(-c2cnn3ccccc23)n1,IC50,[1],891 nM
"FC1CCN(c2nccc(-c3cnn4ncccc34)n2)C1 (single isomer, unassigned)",IC50,[1],66.1 nM
same,microsomal CLint,[2],296 µL/min/mg
same,microsomal CLint,[3],130 µL/min/mg
same,solubility thermodynamic,[4],40 µg/mL
same,Activity,[5],34%
same,Activity,[6],39%
same,Activity,[7],48%
same,Activity,[8],62%
same,Activity,[9],96%
same,Activity,[10],95%
same,Activity,[11],98%
CN(c1ccccc1)c1nccc(-c2cnn3ncccc23)n1,microsomal CLint,[2],450 µL/min/mg
same,microsomal CLint,[3],340 µL/min/mg
same,solubility thermodynamic,[4],50 µg/mL
Cc1cccc(N(C)c2nccc(-c3cnn4ncccc34)n2)c1,IC50,[1],79.4 nM
same,microsomal CLint,[3],784 µL/min/mg
CC(C)N(c1nccc(-c2cnn3ncccc23)n1)C1CC1,IC50,[1],1200 nM
F[C@H]1CCN(c2nccc(-c3cnn4ncccc34)n2)C1,IC50,[1],186 nM
c1cnn2ncc(-c3ccnc(N4CC5CC5C4)n3)c2c1 (configuration not stated),IC50,[1],309 nM
CN(C)c1nc2c(c(-c3cnn4ncccc34)n1)COC2,IC50,[1],7410 nM
C[C@H]1CCN(c2nccc(-c3cnn4ncccc34)n2)C1,IC50,[1],115 nM
same,microsomal CLint,[2],378 µL/min/mg
same,microsomal CLint,[3],448 µL/min/mg
same,solubility thermodynamic,[4],20 µg/mL
same,Activity,[5],7.2%
same,Activity,[6],15%
same,Activity,[7],17%
same,Activity,[8],16%
same,Activity,[9],88%
same,Activity,[10],100%
same,Activity,[11],77%
"CC1CCN(c2nccc(-c3cnn4ncccc34)n2)C1 (single isomer, unassigned) [listing 2 of 2 here]",Activity,[5],9.1%
same,Activity,[6],25%
same,Activity,[7],16%
same,Activity,[8],15%
same,Activity,[9],73%
same,Activity,[10],95%
same,Activity,[11],100%
COc1ccnn2ncc(-c3ccnc(N(C)C)n3)c12,IC50,[1],138 nM
same,microsomal CLint,[2],89 µL/min/mg
same,microsomal CLint,[3],77 µL/min/mg
same,solubility thermodynamic,[4],70 µg/mL
same,Activity,[5],0.7%
same,Activity,[6],24%
same,Activity,[7],7.8%
same,Activity,[8],12%
same,Activity,[9],83%
same,Activity,[10],100%
same,Activity,[11],100%
Cc1nn2ncccc2c1-c1ccnc(N(C)C)n1,IC50,[1],30900 nM
c1cnn2ncc(-c3ccnc(N4CCC5CNCC54)n3)c2c1 (configuration not stated),IC50,[1],1660 nM
CN(C)c1nccc(-c2cnc3ncccn23)n1,IC50,[1],158 nM
same,microsomal CLint,[2],154 µL/min/mg
same,microsomal CLint,[3],96 µL/min/mg
same,solubility thermodynamic,[4],470 µg/mL
same,Activity,[5],6.2%
same,Activity,[6],35%
same,Activity,[7],20%
same,Activity,[8],31%
same,Activity,[9],56%
same,Activity,[10],86%
same,Activity,[11],77%
COc1cnc(N(C)C)nc1-c1cnn2ncccc12,IC50,[1],1170 nM
COCCCN(C)c1nccc(-c2cnn3ncccc23)n1,IC50,[1],219 nM
CCCN(CCOC)c1nccc(-c2cnn3ncccc23)n1,IC50,[1],316 nM

# — ChEMBL document CHEMBL4808225, “Discovery and Characterization of Selective and Ligand-Efficient DYRK Inhibitors” (J Med Chem, 2021)
